Laboratory results: ChEMBL document CHEMBL2401620, “Molecular design, synthesis and biological evaluation of BP-O-DAPY and O-DAPY derivatives as non-nucleoside HIV-1 reverse transcriptase inhibitors” (Eur J Med Chem, 2013)
pEC50, pIC50: −log10 of the molar value.

Experiments:
[1] = test system: Human immunodeficiency virus 2; test: Antiviral activity against HIV2 ROD infected in human MT4 cells assessed as inhibition of virus-induced cytopathic effect after 5 days by MTT assay; assay type: functional, organism-based; details: Human immunodeficiency virus 2, ISOLATE ROD, MT4, 120 h
Outline: (§1)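 MT-4 cells, spun 5 min at 220 g, resuspended at 6 × 10⁵ cells/mL, infected with virus stock at 100-300 CCID50. Serial 5-fold compound dilutions were added at the start, in triplicate wells. After 5 days, viability was read by MTT reduction at 540 and 690 nm.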

[2] = test system: Human immunodeficiency virus 1; test: Antiviral activity against HIV1 RES056 expressing RT K103N/Y181C mutant infected in human MT4 cells assessed as inhibition of virus-induced cytopathic effect after 5 days by MTT assay; assay type: functional, organism-based; details: Human immunodeficiency virus 1, RES056, MT4, 120 h
Outline: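 MT-4 cells, exponentially growing, spun 5 min at 220 g and resuspended at 6 × 10⁵ cells/mL, then infected with 100-300 CCID₅₀ virus stock. Serial 5-fold compound dilutions were added from 10× stocks, in triplicate alongside mock-infected wells. Viability was read by MTT at 540 and 690 nm. EC₅₀ is the concentration giving 50% protection from cytopathic effect, using median OD of three wells.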

[3] = test system: Human immunodeficiency virus 1; test: Antiviral activity against HIV1 3B infected in human MT4 cells assessed as inhibition of virus-induced cytopathic effect after 5 days by MTT assay; assay type: functional, organism-based; details: Human immunodeficiency virus 1, 3B, MT4, 120 h; outline: as §1
[4] = Selectivity index, ratio of CC50 for human MT4 cells to EC50 for HIV1 3B; assay type: toxicity, cell-based; details: read-out: Ratio CC50/EC50
Outline: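 SI is CC50 in mock-infected MT-4 cells divided by EC50 against HIV-1 IIIB. Both come from the same 5-day MTT assay, with serial 5-fold dilutions in triplicate wells.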

[5] = Cytotoxicity against human MT4 cells after 5 days by MTT assay; assay type: cell-based
Outline: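 Mock-infected MT-4 cells at 6 × 10⁵ cells/mL received medium instead of virus, with serial 5-fold compound dilutions in triplicate. After 5 days, viability was read by MTT at 540 and 690 nm.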

[6] = target: Human immunodeficiency virus type 1 reverse transcriptase (Human immunodeficiency virus 1, UniProt Q72547); test: Inhibition of recombinant wild type HIV1 RT using poly(rA)/oligo(dT)16 as template after 40 mins by spectrofluorometric analysis
[7] = test system: Human immunodeficiency virus 1; test: Ratio of nevirapine EC50 to compound EC50 for HIV1 3B; assay type: functional
[8] = test system: Human immunodeficiency virus 1; test: Ratio of delavirdine EC50 to compound EC50 for HIV1 3B; assay type: functional
[9] = target: Human immunodeficiency virus type 1 reverse transcriptase (Human immunodeficiency virus 1, UniProt Q72547, K103N/Y181C); test: Inhibition of HIV RT K103N/Y181C mutant by cell based assay
Outline: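 Serial 5-fold compound dilutions in triplicate wells, with parallel mock-infected wells. After 5 days, viability was read by MTT reduction at 540 and 690 nm. The median OD of three wells gave EC₅₀, the concentration giving 50% protection from viral cytopathic effect.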

Row | SMILES | pEC50 [1] | pEC50 [2] | pEC50 [3] | selectivity ratio [4] | CC50 at 120 h [5] [µM] | pIC50 [6] | Ratio EC50 [7] | Ratio EC50 [8] | pEC50 [9]
1 | Cc1cc(C)cc(C(=O)c2cc(Cl)ccc2Oc2cc(C)nc(Nc3ccc(C#N)cc3)n2)c1 | < 4.43 | < 4.43 | < 4.43 | < 1 | 37.1 | – | – | – | –
2 | Cc1ccc(C(=O)c2cc(Cl)ccc2Oc2cc(C)nc(Nc3ccc(C#N)cc3)n2)cc1 | < 4.58 | < 4.58 | < 4.58 | < 1 | 26.6 | – | – | – | –
3 | Cc1cc(C)cc(C(=O)c2cc(Cl)ccc2Oc2ccnc(Nc3ccc(C#N)cc3)n2)c1 | < 4.54 | < 4.54 | 6.10 | 36 | 28.8 | 5.49 | – | – | –
4 | N#Cc1ccc(Nc2nccc(Oc3ccc(OCc4ccccc4)cc3)n2)cc1 | < 3.50 | < 3.50 | 4.34 | > 7 | > 317 | 4.51 | – | – | –
5 | Cc1cc(Oc2ccc(Cl)cc2C(=O)c2ccccc2C)nc(Nc2ccc(C#N)cc2)n1 | < 5.37 | < 5.37 | < 5.37 | < 1 | 4.24 | – | – | – | –
6 | COc1ccc(C(=O)c2ccccc2)c(Oc2cc(C)nc(Nc3ccc(C#N)cc3)n2)c1 | < 5.31 | < 5.31 | < 5.31 | < 1 | 4.9 | – | – | – | –
7 | O=C1Nc2ccc(Cl)cc2[C@@](C#CC2CC2)(C(F)(F)F)O1 [EFAVIRENZ] | < 5.20 | – | 8.00 | – | > 6.34 | – | – | – | –
8 | COc1ccc(C(=O)c2ccccc2)c(Oc2nc(Nc3ccc(C#N)cc3)ncc2C)c1 | < 5.13 | < 5.13 | ≤ 5.45 | ≤ 2 | 7.42 | – | – | – | –
9 | N#Cc1ccc(Nc2nccc(Oc3ccc(C(=O)c4ccc(O)cc4)cc3)n2)cc1 | < 4.71 | < 4.71 | 5.57 | 7 | 19.4 | 5.15 | – | – | –
10 | Cc1cnc(Nc2ccc(C#N)cc2)nc1Oc1ccc(C(=O)c2ccc(O)cc2)cc1 | < 3.53 | < 3.53 | 5.44 | > 82 | > 296 | 5.28 | – | – | –
11 | COCCc1ccc(Oc2cc(C)nc(Nc3ccc(C#N)cc3)n2)cc1 | < 4.86 | < 4.86 | 6.10 | 18 | 13.8 | 4.93 | – | – | –
12 | COCCc1ccc(Oc2nc(Nc3ccc(C#N)cc3)ncc2C)cc1 | < 3.46 | < 3.46 | 7.22 | > 6260 | > 347 | 5.90 | 1.8 | 1.8 | –
13 | Cc1cc(Oc2ccc(OCc3ccccc3)cc2)nc(Nc2ccc(C#N)cc2)n1 | < 4.56 | < 4.56 | 5.37 | 6 | 27.7 | 4.76 | – | – | –
14 | Cc1ccc(C(=O)c2cc(Cl)ccc2Oc2nc(Nc3ccc(C#N)cc3)ncc2C)cc1 | < 6.08 | < 6.08 | 5.42 | < 1 | ≥ 0.83 | – | – | – | –
15 | Cc1ccnc2c1NC(=O)c1cccnc1N2C1CC1 [NEVIRAPINE] | < 4.82 | 5.29 | – | – | > 15 | – | – | – | –
16 | Cc1cc(C)cc(C(=O)c2cc(Cl)ccc2Oc2nc(Nc3ccc(C#N)cc3)ncc2C)c1 | < 4.87 | < 4.87 | 5.83 | 9 | 13.4 | 5.51 | – | – | –
17 | COc1ccc(C(=O)c2ccccc2)c(Oc2ccnc(Nc3ccc(C#N)cc3)n2)c1 | < 6.12 | < 6.12 | < 6.12 | < 1 | 0.76 | – | – | – | –
18 | Cc1cc(Oc2ccc(C(=O)c3ccc(O)cc3)cc2)nc(Nc2ccc(C#N)cc2)n1 | < 4.49 | < 4.49 | ≤ 5.29 | ≤ 6 | 32 | 4.77 | – | – | –
19 | Cc1ccccc1C(=O)c1cc(Cl)ccc1Oc1nc(Nc2ccc(C#N)cc2)ncc1C | < 4.62 | < 4.62 | 5.96 | 22 | 24.2 | 5.28 | – | – | –
20 | Cc1cn([C@H]2C[C@H](N=[N+]=[N-])[C@@H](CO)O2)c(=O)[nH]c1=O [ZIDOVUDINE] | 8.00 | 8.00 | 8.00 | > 14400 | > 93.5 | – | – | – | –
21 | Cc1ccccc1C(=O)c1cc(Cl)ccc1Oc1ccnc(Nc2ccc(C#N)cc2)n1 | < 4.54 | < 4.54 | 5.87 | 21 | 28.8 | 5.46 | – | – | –
22 | COCCc1ccc(Oc2ccnc(Nc3ccc(C#N)cc3)n2)cc1 | ≤ 4.34 | ≤ 4.03 | 6.59 | 359 | 93.2 | 5.57 | – | – | –
23 | CC(C)Nc1cccnc1N1CCN(C(=O)c2cc3cc(NS(C)(=O)=O)ccc3[nH]2)CC1 [DELAVIRDINE] | < 4.44 | < 4.44 | 6.96 | – | > 36.2 | – | – | – | –
24 | Cc1cnc(Nc2ccc(C#N)cc2)nc1Oc1ccc(OCc2ccccc2)cc1 | < 3.77 | < 3.77 | < 3.77 | 29 | 170 | – | – | – | –
25 | Cc1cc(/C=C/C#N)cc(C)c1Nc1ccnc(Nc2ccc(C#N)cc2)n1 [RILPIVIRINE] | – | – | – | – | – | – | – | – | 9.10
26 | Cc1ccc(C(=O)c2cc(Cl)ccc2Oc2ccnc(Nc3ccc(C#N)cc3)n2)cc1 | < 5.77 | < 5.77 | < 5.77 | < 1 | 1.71 | – | – | – | –
